Data as given in ChEMBL document CHEMBL5046302, “Identification and Evaluation of Brominated Carbazoles as a Novel Antibiotic Adjuvant Scaffold in MRSA” (2022).
Calls of active or inactive are those of the source. No cut-off for these calls is given here.

Legend:
Assay type in all cases: functional
[1] = test system: Staphylococcus aureus; assay: Antibacterial activity against methicillin-resistant Staphylococcus aureus ATCC 43300 assessed as inhibition of bacterial growth after 18 hrs by CLSI protocol based broth microdilution assay
Outline: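 Broth microdilution MIC of carbazole alone vs MRSA ATCC 43300, tested up to 200 μM.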

[2] = test system: Staphylococcus aureus; assay: Potentiation of oxacillin induced antibacterial activity against methicillin-resistant Staphylococcus aureus ATCC 43300 assessed as oxacillin MIC at 50 uM after 18 hrs by CLSI protocol based broth microdilution assay
[3] = test system: Staphylococcus aureus; assay: Potentiation of oxacillin induced antibacterial activity against methicillin-resistant Staphylococcus aureus ATCC 43300 assessed as fold change in oxacillin MIC at 50 uM after 18 hrs by CLSI protocol based broth microdilution assay
[4] = test system: Staphylococcus aureus; assay: Potentiation of oxacillin induced antibacterial activity against methicillin-resistant Staphylococcus aureus USA 100 assessed as fold change in oxacillin MIC at 50 uM after 18 hrs by CLSI protocol based broth microdilution assay
[5] = test system: Staphylococcus aureus; assay: Potentiation of oxacillin induced antibacterial activity against methicillin-resistant Staphylococcus aureus COL assessed as fold change in oxacillin MIC at 50 uM after 18 hrs by CLSI protocol based broth microdilution assay
[6] = test system: Staphylococcus aureus; assay: Potentiation of oxacillin induced antibacterial activity against methicillin-resistant Staphylococcus aureus COL assessed as oxacillin MIC at 50 uM after 18 hrs by CLSI protocol based broth microdilution assay
[7] = test system: Staphylococcus aureus; assay: Potentiation of oxacillin induced antibacterial activity against methicillin-resistant Staphylococcus aureus USA300 assessed as fold change in oxacillin MIC at 50 uM after 18 hrs by CLSI protocol based broth microdilution assay
[8] = test system: Staphylococcus aureus; assay: Potentiation of oxacillin induced antibacterial activity against methicillin-resistant Staphylococcus aureus USA100 assessed as oxacillin MIC at 50 uM after 18 hrs by CLSI protocol based broth microdilution assay
[9] = test system: Staphylococcus aureus; assay: Potentiation of oxacillin induced antibacterial activity against methicillin-resistant Staphylococcus aureus USA300 assessed as oxacillin MIC at 50 uM after 18 hrs by CLSI protocol based broth microdilution assay
[10] = test system: Staphylococcus aureus; assay: Potentiation of oxacillin induced antibacterial activity against methicillin-resistant Staphylococcus aureus ATCC 43300 assessed as fold change in oxacillin MIC at 10 uM after 18 hrs by CLSI protocol based broth microdilution assay
[11] = test system: Staphylococcus aureus; assay: Potentiation of oxacillin induced antibacterial activity against methicillin-resistant Staphylococcus aureus ATCC 43300 assessed as oxacillin MIC at 10 uM after 18 hrs by CLSI protocol based broth microdilution assay
[12] = test system: Staphylococcus aureus; assay: Potentiation of oxacillin induced antibacterial activity against methicillin-resistant Staphylococcus aureus COL assessed as oxacillin MIC at 10 uM after 18 hrs by CLSI protocol based broth microdilution assay
[13] = test system: Staphylococcus aureus; assay: Potentiation of oxacillin induced antibacterial activity against methicillin-resistant Staphylococcus aureus USA300 assessed as fold change in oxacillin MIC at 10 uM after 18 hrs by CLSI protocol based broth microdilution assay
[14] = test system: Staphylococcus aureus; assay: Potentiation of oxacillin induced antibacterial activity against methicillin-resistant Staphylococcus aureus COL assessed as fold change in oxacillin MIC at 10 uM after 18 hrs by CLSI protocol based broth microdilution assay
[15] = test system: Staphylococcus aureus; assay: Potentiation of oxacillin induced antibacterial activity against methicillin-resistant Staphylococcus aureus USA300 assessed as oxacillin MIC at 10 uM after 18 hrs by CLSI protocol based broth microdilution assay
[16] = test system: Staphylococcus aureus; assay: Potentiation of oxacillin induced antibacterial activity against methicillin-resistant Staphylococcus aureus USA100 assessed as fold change in oxacillin MIC at 10 uM after 18 hrs by CLSI protocol based broth microdilution assay
[17] = test system: Staphylococcus aureus; assay: Potentiation of oxacillin induced antibacterial activity against methicillin-resistant Staphylococcus aureus USA100 assessed as oxacillin MIC at 10 uM after 18 hrs by CLSI protocol based broth microdilution assay
[18] = test system: Staphylococcus aureus; assay: Antibacterial activity against methicillin-resistant Staphylococcus aureus USA100 assessed as inhibition of bacterial growth after 18 hrs in presence of oxacillin by CLSI protocol based broth microdilution assay
[19] = test system: Staphylococcus aureus; assay: Antibacterial activity against methicillin-resistant Staphylococcus aureus USA300 assessed as inhibition of bacterial growth after 18 hrs in presence of oxacillin by CLSI protocol based broth microdilution assay
[20] = test system: Staphylococcus aureus; assay: Antibacterial activity against methicillin-resistant Staphylococcus aureus COL assessed as inhibition of bacterial growth after 18 hrs in presence of oxacillin by CLSI protocol based broth microdilution assay
[21] = test system: Staphylococcus aureus; assay: Potentiation of oxacillin induced antibacterial activity against methicillin-resistant Staphylococcus aureus ATCC 43300 assessed as oxacillin MIC at 25 uM after 18 hrs by CLSI protocol based broth microdilution assay
[22] = test system: Staphylococcus aureus; assay: Antibacterial activity against methicillin-resistant Staphylococcus aureus USA300 harboring stk1 deletion mutant assessed as inhibition of bacterial growth after 18 hrs in presence of oxacillin by CLSI protocol based broth microdilution assay
Outline: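 USA300 Δstk1 mutant. Oxacillin MIC (µg mL⁻¹) was read with each carbazole held at a fixed 25 or 50 µM, and compared with oxacillin alone in the same strain. Fold change in MIC was taken as alone over cotreated. The parent USA300 and the stk1-complemented (Δ/+stk1) strains were run alongside.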

[23] = test system: Staphylococcus aureus; assay: Antibacterial activity against methicillin-resistant Staphylococcus aureus USA300 harboring stk1 deletion mutant co-transfected with a plasmid bearing stk1 assessed as inhibition of bacterial growth after 18 hrs in presence of oxacillin by CLSI protocol based broth microdilution assay
Outline: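 USA300 Δstk1 strain carrying induced stk1 (Δ/+stk1). […] Fold change in MIC taken relative to oxacillin alone.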

[24] = test system: Staphylococcus aureus; assay: Upregulation of blaZ gene expression in methicillin-resistant Staphylococcus aureus ATCC 43300 by RT-PCR method
[25] = test system: Staphylococcus aureus; assay: Upregulation of blaZ gene expression in methicillin-resistant Staphylococcus aureus USA100 by RT-PCR method
[26] = test system: Staphylococcus aureus; assay: Upregulation of mecA gene expression in methicillin-resistant Staphylococcus aureus ATCC 43300 by RT-PCR method
[27] = test system: Staphylococcus aureus; assay: Upregulation of mecA gene expression in methicillin-resistant Staphylococcus aureus USA100 by RT-PCR method
[28] = test system: Staphylococcus aureus; assay: Upregulation of mecA gene expression in methicillin-resistant Staphylococcus aureus USA300 by RT-PCR method
[29] = test system: Staphylococcus aureus; assay: Upregulation of mecA gene expression in methicillin-resistant Staphylococcus aureus COL by RT-PCR method

| Structure (SMILES) | MIC [1] | MIC [2] [µg/mL] | fold change (FC) [3] | fold change (FC) [4] | fold change (FC) [5] | MIC [6] [µg/mL] | fold change (FC) [7] | MIC [8] [µg/mL] | MIC [9] [µg/mL] | other results |
| --- | --- | --- | --- | --- | --- | --- | --- | --- | --- | --- |
| Ic1ccc2[nH]c3ccccc3c2c1 | > 200 µM | 16 | 2 | 2 | 1 | 512 | 2 | 128 | 16 | – |
| Brc1ccc2c(c1)[nH]c1cc(Br)ccc12 | > 200 µM | 8 | 4 | 4 | 2 | 256 | 4 | 64 | 8 | – |
| Brc1ccc2c(c1)[nH]c1ccccc12 | > 200 µM | 16 | 2 | 2 | 1 | 512 | 1 | 128 | 32 | – |
| Oc1cccc2[nH]c3ccccc3c12 | > 200 µM | 32 | 1 | 1 | 1 | 512 | 1 | 256 | 32 | – |
| Fc1ccc2[nH]c3ccccc3c2c1 | > 200 µM | 16 | 2 | 2 | 1 | 512 | 1 | 128 | 32 | – |
| Clc1ccc2[nH]c3ccc(Cl)cc3c2c1 | 50 µM | – | – | – | – | – | – | – | – | fold change (FC) [10]: 1; MIC [11]: 16 µg/mL; MIC [12]: 128 µg/mL; fold change (FC) [13]: 2; fold change (FC) [14]: 4; MIC [15]: 16 µg/mL; fold change (FC) [16]: 1; MIC [17]: 256 µg/mL |
| COc1ccc2[nH]c3ccc(OC)cc3c2c1 | > 200 µM | 64 | 0.5 | 1 | 1 | 512 | >1 | 256 | 64 | – |
| Brc1ccc2[nH]c3ccccc3c2c1 | > 200 µM | 32 | 1 | 2 | 1 | 512 | 1 | 128 | 32 | – |
| CO[C@@]1(NC(=O)Cc2cccs2)C(=O)N2C(C(=O)O)=C(COC(N)=O)CS[C@@H]21 [CEFOXITIN] | 64 µg/mL | – | – | – | – | – | – | – | – | MIC [18]: 256 µg/mL; MIC [19]: 32 µg/mL; MIC [20]: 256 µg/mL |
| CC(C)(O/N=C(\C(=O)N[C@@H]1C(=O)N2C(C(=O)[O-])=C(C[n+]3ccccc3)CS[C@H]12)c1csc(N)n1)C(=O)O [CEFTAZIDIME] | 128 µg/mL | – | – | – | – | – | – | – | – | MIC [18]: 1020 µg/mL; MIC [19]: 512 µg/mL; MIC [20]: 1020 µg/mL |
| c1ccc2c(c1)[nH]c1ccccc12 [CARBAZOLE] | > 200 µM | 32 | 1 | 1 | 1 | 512 | 1 | 256 | 32 | – |
| CC1(C)S[C@@H]2[C@H](NC(=O)[C@H](N)c3ccccc3)C(=O)N2[C@H]1C(=O)O [AMPICILLIN] | 32 µg/mL | – | – | – | – | – | – | – | – | MIC [18]: 32 µg/mL; MIC [19]: 8 µg/mL; MIC [20]: 32 µg/mL |
| CC(C(=O)O)c1ccc2c(c1)[nH]c1ccc(Cl)cc12 (stereo not given) [CARPROFEN] | 100 µM | – | – | 1 | 1 | 512 | 1 | 256 | 16 | MIC [21]: 32 µg/mL |
| Clc1ccc2c(c1)[nH]c1ccccc12 | > 200 µM | 16 | 2 | 2 | 2 | 512 | 1 | 128 | 16 | – |
| Cc1onc(-c2ccccc2)c1C(=O)N[C@@H]1C(=O)N2[C@@H]1SC(C)(C)[C@@H]2C(=O)O [OXACILLIN] | 32 µg/mL | – | – | – | – | – | – | – | – | MIC [18]: 256 µg/mL; MIC [19]: 32 µg/mL; MIC [20]: 512 µg/mL; MIC [22]: 0.25 µg/mL; MIC [23]: 4 µg/mL; Activity [24]: Active; Activity [25]: Active; Activity [26]: Active; Activity [27]: Active; Activity [28]: Active; Activity [29]: Active |
| COc1cccc(OC)c1C(=O)N[C@@H]1C(=O)N2[C@@H]1SC(C)(C)[C@@H]2C(=O)O [METHICILLIN] | 4 µg/mL | – | – | – | – | – | – | – | – | MIC [18]: 512 µg/mL; MIC [19]: 32 µg/mL; MIC [20]: 1020 µg/mL |
| Nc1ccc2[nH]c3ccc(N)cc3c2c1 | > 200 µM | 32 | 1 | 1 | 1 | 512 | 1 | 256 | 16 | – |
